Source: ChEMBL document CHEMBL1629438, “Selective peroxisome proliferator-activated receptor δ isosteric selenium agonists as potent anti-atherogenic agents in vivo” (Bioorg Med Chem Lett, 2010)
pEC50: −log10 of the molar value.

How the values were obtained:
Type in all cases: functional, cell-based
[1] = biological target: T1, Peroxisome proliferator-activated receptor alpha (Homo sapiens, UniProt Q07869); assay: Agonist activity at human PPAR-alpha expressed in african green monkey CV-1 cells after 24 hrs by luciferase reporter gene assay
T1 sequence (Q07869 whole entry): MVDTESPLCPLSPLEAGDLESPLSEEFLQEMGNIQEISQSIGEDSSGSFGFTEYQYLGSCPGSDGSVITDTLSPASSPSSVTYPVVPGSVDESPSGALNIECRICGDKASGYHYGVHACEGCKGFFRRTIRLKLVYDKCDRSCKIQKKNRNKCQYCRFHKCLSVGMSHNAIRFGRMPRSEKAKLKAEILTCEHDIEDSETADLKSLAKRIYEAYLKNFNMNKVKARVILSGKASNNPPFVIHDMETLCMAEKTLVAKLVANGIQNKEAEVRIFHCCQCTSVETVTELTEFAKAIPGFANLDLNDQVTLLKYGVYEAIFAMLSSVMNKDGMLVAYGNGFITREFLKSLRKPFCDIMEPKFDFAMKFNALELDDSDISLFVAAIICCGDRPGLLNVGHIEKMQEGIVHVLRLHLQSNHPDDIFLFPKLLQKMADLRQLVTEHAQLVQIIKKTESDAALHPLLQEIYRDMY
In short: (§1)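 Cell-based co-transfection reporter assay, with EC50 values derived for each PPAR subtype.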

[2] = biological target: T2, Peroxisome proliferator-activated receptor delta (Homo sapiens, UniProt Q03181); assay: Agonist activity at human PPAR-delta expressed in african green monkey CV-1 cells after 24 hrs by luciferase reporter gene assay; in short: as §1
T2 sequence (Q03181 whole entry): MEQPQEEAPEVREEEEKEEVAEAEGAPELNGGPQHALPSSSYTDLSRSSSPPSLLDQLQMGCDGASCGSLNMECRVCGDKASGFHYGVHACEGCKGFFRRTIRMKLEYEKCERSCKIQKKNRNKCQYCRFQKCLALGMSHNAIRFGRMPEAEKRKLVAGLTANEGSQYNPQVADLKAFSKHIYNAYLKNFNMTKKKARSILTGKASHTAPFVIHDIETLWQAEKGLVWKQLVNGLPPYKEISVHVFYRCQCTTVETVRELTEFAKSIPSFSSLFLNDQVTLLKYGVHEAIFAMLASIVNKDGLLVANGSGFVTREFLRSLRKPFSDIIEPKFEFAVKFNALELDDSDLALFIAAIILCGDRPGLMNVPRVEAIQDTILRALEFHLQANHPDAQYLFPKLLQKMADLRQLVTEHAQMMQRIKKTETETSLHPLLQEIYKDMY

[3] = biological target: T3, Peroxisome proliferator-activated receptor gamma (Homo sapiens, UniProt P37231); assay: Agonist activity at human PPAR-gamma expressed in african green monkey CV-1 cells after 24 hrs by luciferase reporter gene assay
T3 sequence (P37231 whole entry): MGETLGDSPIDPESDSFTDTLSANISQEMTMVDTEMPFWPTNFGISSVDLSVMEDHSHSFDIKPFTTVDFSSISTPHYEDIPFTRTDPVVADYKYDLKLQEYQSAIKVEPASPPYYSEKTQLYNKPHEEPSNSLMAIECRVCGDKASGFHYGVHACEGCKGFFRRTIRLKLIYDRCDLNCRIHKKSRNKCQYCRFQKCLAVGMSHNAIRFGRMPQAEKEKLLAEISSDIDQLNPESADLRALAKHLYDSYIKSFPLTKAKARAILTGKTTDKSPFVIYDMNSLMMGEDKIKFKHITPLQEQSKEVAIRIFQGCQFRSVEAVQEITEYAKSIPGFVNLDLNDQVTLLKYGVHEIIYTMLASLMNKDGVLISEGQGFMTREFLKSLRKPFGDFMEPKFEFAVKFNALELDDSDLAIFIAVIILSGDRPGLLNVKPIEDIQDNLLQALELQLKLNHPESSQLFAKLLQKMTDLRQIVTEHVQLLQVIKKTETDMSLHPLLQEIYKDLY

| Compound | pEC50 [1] | pEC50 [2] | pEC50 [3] |
| --- | --- | --- | --- |
| Cc1cc([Se]Cc2sc(-c3ccc(C(F)(F)F)c(F)c3)nc2C)ccc1OCC(=O)O | 6.46 | 9.00 | < 6.00 |
| Cc1cc([Se]Cc2sc(-c3ccc(C(F)(F)F)cc3)nc2C)ccc1OC(C)C(=O)O (stereo not given) | 6.92 | 7.96 | < 6.00 |
| CCC(Oc1ccc([Se]Cc2sc(-c3ccc(C(F)(F)F)c(F)c3)nc2C)cc1C)C(=O)O (stereo not given) | < 6.00 | 8.15 | 6.57 |
| Cc1cc([Se]Cc2sc(-c3ccc(C(F)(F)F)cc3)nc2C)ccc1OC(C)(C)C(=O)O | 7.82 | 8.35 | 7.00 |
| Cc1cc([Se]Cc2sc(-c3ccc(C(F)(F)F)c(F)c3)nc2C)ccc1OC(C)(C)C(=O)O | 7.61 | 8.74 | 6.54 |
